GRK2 aptamer HTS: human GRK2 inhibition via aptamer displacement | 330,000 compounds, 0.59% hits | AID 488847 | inhibition of aptamer binding, % at 10 µM | P25098 | bead flow cytometry, FAM-aptamer displacement from GRK2;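 active = inhibition of aptamer binding above 40%, roughly 3 SD of noise, on plates passing a quality check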;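 also: median bead fluorescence of bound FAM aptamer so fluorescent compounds give negative values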
Scp1 inh: inhibitors of human Scp-1 phosphatase | 340,000 compounds, 0.88% hits | inhibition, % at 20 µM | Q9GZU7 | AID 493091 | Recombinant Scp1, phosphopeptide, malachite green phosphate absorbance;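 active = inhibition above about 50% at 20 µM, limit read from the data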;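 also: plate controls were DMSO wells with enzyme for no effect and wells lacking enzyme for full effect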
Target sequence (Q9GZU7 76-261 limits assumed): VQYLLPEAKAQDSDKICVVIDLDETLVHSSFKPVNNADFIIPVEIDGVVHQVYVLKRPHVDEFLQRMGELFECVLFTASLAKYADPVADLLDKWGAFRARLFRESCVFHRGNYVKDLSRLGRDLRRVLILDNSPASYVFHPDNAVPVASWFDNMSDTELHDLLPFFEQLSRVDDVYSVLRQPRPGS
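Material – SCP-1 phosphatase catalytic domain, residues 76-261 · Buffer or medium – Acidic Tris acetate buffer with magnesium and detergent · Also added – Phospho 17-mer peptide substrate · Compound – single 20 µM dose, 1% DMSO · Times – 45 min room-temperature reaction, 5 min colour, 30 min stabiliser · Technique – Phosphate-binding colour reagent, absorbance read at 630 nm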
LMPTP inh: blocks human LMPTP phosphatase | recombinant LMPTP-A, OMFP fluorogenic substrate, fluorescence intensity | inhibition, % at 20 µM | 360,000 compounds, 0.22% hits;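 active = compounds that cut the enzyme signal by at least half of the control window in the single-dose screen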;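 also: plate controls were DMSO wells with enzyme plus substrate for no effect and substrate without enzyme for full effect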
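Buffer or medium: Bis-Tris pH 6.0, DTT, detergent; Assay system: LMPTP-A enzyme; Quantity: 0.625 nM enzyme; Detection: endpoint fluorescence intensity; Times: 50 min dark incubation at room temperature; Controls: substrate-only low control, DMSO enzyme-plus-substrate high control; Doses: single 20 µM dose; Read-out: percent inhibition versus substrate-only and uninhibited controls; Reagent: 400 µM OMFP.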
STEP inh: blocks human striatal-enriched tyrosine phosphatase; P54829; recombinant STEP, OMFP fluorogenic substrate, fluorescence; inhibition, % at 20 µM; 360,000 compounds, 0.25% hits; AID 588621;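 active = inhibition at 20 µM, scaled per plate between control wells, above about 37%, limit read from the data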;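 also: 0% = DMSO with enzyme and substrate and 100% = substrate only without enzyme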
Target sequence (P54829 whole entry, looked up): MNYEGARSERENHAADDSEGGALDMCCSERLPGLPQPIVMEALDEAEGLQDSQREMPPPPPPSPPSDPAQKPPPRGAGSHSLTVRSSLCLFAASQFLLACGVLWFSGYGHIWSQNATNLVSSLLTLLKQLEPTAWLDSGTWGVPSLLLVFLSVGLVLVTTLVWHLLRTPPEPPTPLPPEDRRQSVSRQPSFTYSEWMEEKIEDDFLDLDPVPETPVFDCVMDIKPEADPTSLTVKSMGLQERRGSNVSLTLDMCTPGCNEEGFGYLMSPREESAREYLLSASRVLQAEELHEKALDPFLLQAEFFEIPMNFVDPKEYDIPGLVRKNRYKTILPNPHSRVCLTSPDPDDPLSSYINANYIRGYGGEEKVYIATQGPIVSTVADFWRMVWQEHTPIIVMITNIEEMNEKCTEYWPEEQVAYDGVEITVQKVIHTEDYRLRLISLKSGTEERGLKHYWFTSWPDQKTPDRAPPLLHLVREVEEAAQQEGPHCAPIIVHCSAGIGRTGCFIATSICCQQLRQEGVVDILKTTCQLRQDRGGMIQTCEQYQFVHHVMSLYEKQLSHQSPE
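Material: STEP (striatal-enriched tyrosine phosphatase) enzyme, cell-free | Medium: 50 mM Bis-Tris pH 6.0 with 2.5 mM DTT and 0.005% Tween 20 | Read-out: Percent inhibition scaled to no-enzyme and uninhibited-enzyme controls, plate-pattern corrected | Signal: Fluorescence read at 480 nm ex / 540 nm em | Times: 20 min reaction, room temperature, in the dark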
DNMT1 block: blocks human DNA methyltransferase DNMT1. AID 588458. P26358. inhibition (reported as % activation of signal), % at 10 µM. 360,000 compounds, 0.83% hits. DNMT1 molecular beacon, Hinp1I cleavage, fluorescence; in the data active = inhibition above about 50%
SUMO1-SIM PPI: alters human SUMO1 binding to SIM partners; P63165; SUMO1 binding to a labelled peptide, TR-FRET, 1 h; inhibition, % at 20 µM; 360,000 compounds, 0.33% hits; in the data active = inhibition above about 37%
GRK2 CP1: human GRK2 inhibition confirmation, cherry pick 1; shares compounds with GRK2 aptamer HTS; bead-bound GRK2, FAM-aptamer displacement, flow cytometry; aptamer displacement, % at 10 µM; 2,000 compounds, 4% hits;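 active = aptamer displacement above 40%, near three times the noise of non-fluorescent compounds, on plates passing quality checks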;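 also: negative values mostly reflect intrinsic compound fluorescence rather than true enhancement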
Aptamer quench: quenches fluorescent RNA aptamer, GRK2 hit artifact; 110 tested, under 10 active; fluorescence change (kMESF span), kMESF (no concentration beside the values); shares compounds with GRK2 aptamer HTS; Fluorescent RNA aptamer beads, quenching, flow cytometry; stronger effect = higher value;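 active = compounds whose bead fluorescence drops by more than 37 kMESF across the dose range, marking them as dye quenchers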
Aptamer quench SP: counter-screen for GRK2 aptamer inhibitors: fluorescent aptamer quenchers | shares compounds with GRK2 aptamer HTS | Carboxyfluorescein RNA aptamer on beads, flow cytometry quenching; stronger effect = lower value | fluorescence response (% of DMSO), % at 10 µM | 2,000 tested, under 10 active | AID 504580;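 active = compounds that quench the bead-bound fluorescent RNA probe, cutting fluorescence to under half of the solvent control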;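 also: counterscreen run without GRK2 so only probe quenching by compound is measured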
GRK2 CP2: human GRK2 inhibition confirmation, cherry pick 2; shares compounds with GRK2 aptamer HTS; bead-bound GRK2, FAM-aptamer displacement, flow cytometry; inhibition of aptamer binding, % at 10 µM; 360 tested, under 10 active;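 active = inhibition of aptamer binding above 40%, about triple the noise seen with nonglowing compounds, on plates passing quality control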;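 also: negative values mostly come from compounds that fluoresce themselves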
FAM quench SP: quenches fluorescent RNA aptamer, GRK2 hit artifact; shares compounds with GRK2 aptamer HTS; carboxyfluorescein RNA aptamer beads, flow cytometry quenching; stronger effect = lower value; fluorescence response vs DMSO, % at 10 µM; 360 tested, under 10 active;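 active = response vs DMSO under 50%, meaning signal dropped by over half, treated as fluorescence quencher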;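 also: labelled aptamer on streptavidin beads without GRK2 as a quench counter-screen; 100% = bead fluorescence of DMSO wells and lower means quenching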
* = called active by the depositor; . = no result shown. Hits are enriched below; roughly 2.1% of the tested compounds scored in any of these assays.

SMILES	GRK2 aptamer HTS	Scp1 inh	LMPTP inh	STEP inh	DNMT1 block	SUMO1-SIM PPI	GRK2 CP1	Aptamer quench SP	others
CCn1c(SCC(=O)NCc2ccco2)nc2ccccc2c1=O	8	2	0	3	0	1	.	.
COc1ccc(NC(=O)CCc2nc3ccccc3c(=O)[nH]2)cc1S(=O)(=O)N1CCCCC1	0	1	0	-2	4	3	.	.
COc1ccc(CCN2CC(C(=O)N(C)CCOc3ccccc3)CCC2=O)cc1 (centres undefined)	0	-3	-1	-1	2	0	2	96
O=C1NC(=S)N/C1=C/c1cccc([N+](=O)[O-])c1	4	-6	1	-4	5	-26	.	.
CCc1nnc(NS(=O)(=O)c2ccc(NC(=S)NC(=O)/C=C/c3ccccc3)cc2)s1	0	3	1	-1	-1	21	.	.
COc1ccc(N2CCN(C(=O)C(=O)c3cn(CC(=O)N4CCCC4)c4ccccc34)CC2)cc1	.	.	0	1	-3	5	.	.
NC(=O)C1CCN(CC(=O)Nc2cccnc2Cl)CC1	42*	-6	-2	2	0	-1	-4	135
CN(CCOc1ccccc1)C(=O)C1CCC(=O)N(CCc2ccc(Cl)cc2)C1 (centres undefined)	0	-1	-1	3	0	3	0	96
Cc1cccc(N2CC(C(=O)Nc3cccc(S(=O)(=O)N4CCCCC4)c3)CC2=O)c1C (centres undefined)	2	-6	2	-3	-2	17	-3	98
O=C(NCC1CCCN(C(=O)NCc2ccccc2)C1)c1ccc2c(c1)OCO2 (centres undefined)	0	-26	0	1	1	-6	-1	93
O=C1NC(c2cccc(Br)c2)=N/C1=C\c1ccco1	50*	-4	4	2	20	5	-2	98
N=C1CCCC1C(=S)SCCC(N)=O (centres undefined)	.	.	0	-2	2	-24	.	.
CN(C)C(=O)CN(c1ccc2c(c1)OCO2)S(C)(=O)=O	47*	-4	-1	-2	-2	4	4	103
CCOC(=O)C1=C(c2ccccc2)NC(=O)NC1c1ccsc1 (centres undefined)	3	-2	0	-2	-6	-2	.	.
CCCNC(=O)C(Cc1ccccc1F)NC(=O)c1ccccn1 (centres undefined)	86*	0	-1	1	7	0	1	96	GRK2 CP2=3;FAM quench SP=100
CCCN(CC(=O)Nc1ccccc1C)C(=O)C1CC(=O)N(c2cccc(C)c2C)C1 (centres undefined)	4	-9	-3	-3	0	12	1	98
C[C@@H]1CN([C@@H](C)CO)C(=O)CCCn2nncc2CO[C@H]1CN(C)C(=O)c1ccc(N2CCN(C)CC2)cc1	.	.	-7	-1	5	-1	.	.
CCC(=O)Nc1nnc(SCC(=O)Nc2ccc3c(c2)OCO3)s1	0	-3	0	-2	1	3	.	.
COC(=O)C[C@H]1C[C@H]2c3cc(NC(=O)NC4CCCC4)ccc3O[C@H]2[C@@H](CO)O1	.	.	-2	2	2	2	.	.
Cc1ccccc1-c1cnc(C(O)c2ccc(F)c(F)c2)[nH]1 (centres undefined)	.	.	-1	-1	-2	-6	.	.
CC1=C(C(=O)N2CCOCC2)CC(CC(=O)NC2CCCCC2)C(=O)N1Cc1ccc(C(C)(C)C)cc1 (centres undefined)	.	.	-2	1	17	3	.	.
CC(C)NC(=O)CC1(C(=O)NCc2ccc(Cl)cc2)CCCC1	50*	-7	-1	0	-3	4	.	.	GRK2 CP2=-1;FAM quench SP=104
CCC/C=C/c1ccc(CN2C(C(C)C)C(=O)N(Cc3cn(CCC4OCCO4)nn3)CCS2(=O)=O)cc1 (centres undefined)	.	.	3	0	6	3	.	.
CC(C)(C)NC(=O)C1(C)CCC(=O)N1C1CCN(Cc2ccccc2)CC1 (centres undefined)	.	.	0	2	-3	10	.	.
COc1ccc(N(C(=O)c2ccco2)C(C(=O)NC2CCCC2)c2ccncc2)cc1 (centres undefined)	83*	-3	1	-3	2	2	0	99
SMILES	GRK2 aptamer HTS	Scp1 inh	LMPTP inh	STEP inh	DNMT1 block	SUMO1-SIM PPI	GRK2 CP1	Aptamer quench SP	others
CC(C)C[C@H]1CNC(=O)C(=O)N1CC1CCN(CC2CCC(C(C)(C)C)CC2)CC1 (some centres undefined)	.	-2	-2	-4	6	0	.	.
COc1ccc(NC(=O)CCCCCN2C(=O)[C@@H]3Cc4ccccc4CN3C2=O)cc1Cl	0	-3	1	-1	-3	8	0	99
CCOC(=O)C1(C)CCCN1C(=O)c1cc(F)ccc1C (centres undefined)	.	.	-1	-3	34	8	.	.
COc1ccc(CCNS(=O)(=O)c2ccc3c(c2)CCCC3)cc1OC	42*	-8	0	-2	2	4	.	.	GRK2 CP2=18;FAM quench SP=101
Cn1c(-c2ccccc2)cccc1=O	1	-3	-2	-2	-1	3	.	.
COc1ccc(CCNC(=O)CS(=O)(=O)Cc2nc(-c3ccccc3Cl)oc2C)cc1OC	66*	-9	-2	3	1	5	1	96	GRK2 CP2=-21;FAM quench SP=103
O=C(c1ccc2c(c1)C(=O)N(CCCO)C2=O)c1ccc2c(c1)C(=O)N(CCCO)C2=O	0	2	-5	-4	0	-16	.	.
CCCCCC(=O)N1CC2(CC(c3cccc(NC(=O)CC(c4ccccc4)c4ccccc4)c3)=NO2)C[C@@H]1C(N)=O (some centres undefined)	0	-4	3	2	-15	2	.	.	GRK2 CP2=-19;FAM quench SP=96
ON=C1C2CC=C(c3ccccc3)C1CCC2 (centres undefined)	.	10	0	-3	8	0	.	.
Cc1ccc(NC2=NC(C(=O)Nc3ccc(C)c(C)c3)CC(=O)N2)cc1 (centres undefined)	0	0	-2	1	4	-2	-3	102
